Source: paper PMC6126370 (Investigational new drugs, 2017)

Tests used:
[1] = Clinical pharmacokinetics of PU-H71 in plasma and urine; format: in vivo, human; settings: for Urinary excretion: 1-h i.v. infusion
How it was run: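 Patients with refractory solid tumors received the test compound (10–470 mg/m2) as a 1-h i.v. infusion. Heparinised blood was drawn on cycle 1 day 1 pre-infusion, 30 min after start, 5 min before end, and 1.5–24 h after start. Plasma was stored at −70 °C. Urine was collected every void on day 1. Plasma was acetonitrile-precipitated with deuterated internal standard and run on HPLC/MS against a control-plasma standard curve. Cmax/Tmax were taken by inspection and AUC by trapezoidal rule.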

[2] = system: patients with advanced solid tumors; settings: human, in vivo
[3] = system: refractory solid tumors; assay: Clinical response by RECIST 1.1; format: in vivo, human
How it was run: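 Adults (≥18 y) with solid tumors refractory to or lacking standard therapy received the test compound i.v. over 1 h on days 1 and 8 of 21-day cycles. Doses were 10–470 mg/m2/day, escalated by modified accelerated titration and then 3+3. Response was assessed by RECIST criteria in evaluable patients.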

[4] = system: human liver microsomal fractions; assay: In vitro metabolism in liver microsomes or S9 fractions; format: in vitro ADME
How it was run: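 Test compound at 1 and 10 μM was incubated with human liver microsomes or S9 fraction (0.5 mg protein/mL) with 1 mM NADPH and 3.3 mM […] in 100 mM phosphate, pH 7.4, at 37 °C with shaking. For O-methylation, 0.1 mM S-adenosyl methionine was added. Aliquots were processed like plasma and analysed by LC/MS.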

[5] = system: Bcl-6-dependent diffuse large B-cell lymphoma (DLBCL), hepatocellular carcinoma (HCC), and breast cancer cell lines; settings: preclinical studies, through induction of apoptosis; cited from earlier work
[6] = system: mouse xenografts of triple negative breast cancer, lymphoma, myeloma, pancreatic, and hepatocellular carcinoma; settings: preclinical mouse xenografts; cited from earlier work
[7] = PU-H71 metabolites in patient plasma; format: in vivo, human; settings: aliquot of patient plasma, Fig. 5a
[8] = 14 patients evaluable of 17 enrolled

Compound: CC(C)NCCCn1c(Sc2cc3c(cc2I)OCO3)nc2c(N)ncnc21 [PU-H71, 6-amino-8-[(6-iodo-1,3-benzodioxol-5-yl)thio]-N-(1-methylethyl)-9H–purine-9-propanamine]
- dependency of T1/2 to dose level ([1]; 10 to 470 mg/m^2): no dependency to dose level
- fraction of total AUC (± SD) during the infusion ([1]; all dose levels): 19.6% ± 11.3%
- Urinary excretion ([1]; dose level 1 (10 mg/m^2), day 1, 1 patient): 5.5%
- Urinary excretion ([1]; dose level 4 (60 mg/m^2), day 1, 1 patient): 8.8%
- Urinary excretion ([1]; dose level 5 (80 mg/m^2), day 1, mean ± SD of 2 patients): 6.7 ± 1.3%
- Urinary excretion ([1]; dose level 6 (110 mg/m^2), day 1, mean ± SD of 3 patients): 6.7 ±4.6%
- Urinary excretion ([1]; dose level 7 (150 mg/m^2), day 1, 1 patient): 8.1%
- Urinary excretion ([1]; dose level 8 (200 mg/m^2), day 1, mean ± SD of 2 patients): 6.0 ± 4.2%
- Urinary excretion ([1]; dose level 9 (266 mg/m^2), day 1, 1 patient): 5.4%
- Urinary excretion ([1]; dose level 10 (354 mg/m^2), day 1, mean ± SD of 3 patients): 8.6 ± 4.6%
- Urinary excretion ([1]; dose level 11 (470 mg/m^2), day 1, 1 patient): 5.7%
- Tmax ([1]; human, plasma, intravenous): ≤ 1 h
- half-life ([1]; human, plasma, intravenous): 2.7 to 19.8 h
- half-life ([1]; human, plasma, iv): 8.4 ± 3.6 h
- AUC(0-inf) ([1]; human, plasma, iv, 10 mg/m^2): 0.517 µM·h
- AUC(0-t) ([1]; human, plasma, iv, 10 mg/m^2): 0.45 µM·h
- Cmax ([1]; human, plasma, iv, 10 mg/m^2): 0.2 µM
- clearance ([1]; human, plasma, iv, 10 mg/m^2): 17.2 mL/min/kg
- half-life ([1]; human, plasma, iv, 10 mg/m^2): 2.7 h
- AUC(0-inf) ([1]; human, plasma, iv, 20 mg/m^2): 1.67 µM·h
- AUC(0-t) ([1]; human, plasma, iv, 20 mg/m^2): 1.23 µM·h
- Cmax ([1]; human, plasma, iv, 20 mg/m^2): 0.3 µM
- clearance ([1]; human, plasma, iv, 20 mg/m^2): 10.5 mL/min/kg
- half-life ([1]; human, plasma, iv, 20 mg/m^2): 10.5 h
- half-life ([1]; human, plasma, iv, 40 mg/m^2): 9.2 h
- AUC(0-inf) ([1]; human, plasma, iv, 60 mg/m^2): 5.02 µM·h
- AUC(0-t) ([1]; human, plasma, iv, 60 mg/m^2): 4.55 µM·h
- Cmax ([1]; human, plasma, iv, 60 mg/m^2): 1.3 µM
- clearance ([1]; human, plasma, iv, 60 mg/m^2): 10.5 mL/min/kg
- half-life ([1]; human, plasma, iv, 60 mg/m^2): 6.1 h
- AUC(0-inf) ([1]; human, plasma, iv, 80 mg/m^2): 16.8 µM·h
- AUC(0-t) ([1]; human, plasma, iv, 80 mg/m^2): 15 µM·h
- Cmax ([1]; human, plasma, iv, 80 mg/m^2): 5.7 ± 0.1 µM
- clearance ([1]; human, plasma, iv, 80 mg/m^2): 4.17 mL/min/kg
- half-life ([1]; human, plasma, iv, 80 mg/m^2): 6.7 ± 0.1 h
- AUC(0-inf) ([1]; human, plasma, iv, 110 mg/m^2): 22.9 µM·h
- AUC(0-t) ([1]; human, plasma, iv, 110 mg/m^2): 19.8 µM·h
- Cmax ([1]; human, plasma, iv, 110 mg/m^2): 7.3 ± 2.4 µM
- clearance ([1]; human, plasma, iv, 110 mg/m^2): 4.67 mL/min/kg
- half-life ([1]; human, plasma, iv, 110 mg/m^2): 7.6 ± 0.2 h
- AUC(0-inf) ([1]; human, plasma, iv, 150 mg/m^2): 29.5 µM·h
- AUC(0-t) ([1]; human, plasma, iv, 150 mg/m^2): 25.6 µM·h
- Cmax ([1]; human, plasma, iv, 150 mg/m^2): 8.7 µM
- clearance ([1]; human, plasma, iv, 150 mg/m^2): 4.5 mL/min/kg
- half-life ([1]; human, plasma, iv, 150 mg/m^2): 7.2 h
- AUC(0-inf) ([1]; human, plasma, iv, 200 mg/m^2): 41.3 µM·h
- AUC(0-t) ([1]; human, plasma, iv, 200 mg/m^2): 34.8 µM·h
- Cmax ([1]; human, plasma, iv, 200 mg/m^2): 8 ± 4.5 µM
- clearance ([1]; human, plasma, iv, 200 mg/m^2): 4.33 mL/min/kg
- half-life ([1]; human, plasma, iv, 200 mg/m^2): 7.1 ± 0.5 h
- AUC(0-inf) ([1]; human, plasma, iv, 266 mg/m^2): 90.8 µM·h
- AUC(0-t) ([1]; human, plasma, iv, 266 mg/m^2): 59.9 µM·h
- Cmax ([1]; human, plasma, iv, 266 mg/m^2): 7.8 µM
- clearance ([1]; human, plasma, iv, 266 mg/m^2): 2.5 mL/min/kg
- half-life ([1]; human, plasma, iv, 266 mg/m^2): 10.2 h
- AUC(0-inf) ([1]; human, plasma, iv, 354 mg/m^2): 180 µM·h
- AUC(0-t) ([1]; human, plasma, iv, 354 mg/m^2): 114 µM·h
- Cmax ([1]; human, plasma, iv, 354 mg/m^2): 17.3 ± 8.5 µM
- clearance ([1]; human, plasma, iv, 354 mg/m^2): 2.17 mL/min/kg
- half-life ([1]; human, plasma, iv, 354 mg/m^2): 11.5 ± 7.3 h
- AUC(0-inf) ([1]; human, plasma, iv, 470 mg/m^2): 203 µM·h
- AUC(0-t) ([1]; human, plasma, iv, 470 mg/m^2): 143 µM·h
- Cmax ([1]; human, plasma, iv, 470 mg/m^2): 33.7 µM
- clearance ([1]; human, plasma, iv, 470 mg/m^2): 2 mL/min/kg
- half-life ([1]; human, plasma, iv, 470 mg/m^2): 10.8 h
- given dose (± SD) recovered as free drug in urine ([1]; total urine collected in 24 h, average for all dose levels): 6.7 ± 3.0%
- dose level of first grade ≥ 2 toxicity [2]: DL 6
- progressive disease within the first 2 cycles ([3]; 14 evaluable patients): Eight of the evaluable patients progressed early
- patients with best response of stable disease [3, 8]: 35%
- patients with best response of stable disease for >2 cycles (number) [3, 8]: 6
- phase 1 reactions ([4]; NADPH, 37 °C): S-oxidation, N-dealkylation, de-iodination, and O-demethylation
- most active phase 1 reaction ([4]; forms catechol 501): O-demethylation
- cytotoxicity [5]: high cytotoxicity
- growth inhibitory effects in xenografts [6]: potent and lasting growth inhibitory effects

Compound: NCCCn1c(Sc2cc3c(cc2I)OCO3)nc2c(N)ncnc21 [compound 471, de-isopropyl PU-H71]
- peak in representative ion mass tracing [7]: observed
